Assay results reported in ChEMBL document CHEMBL1132562, “Ajoene is an inhibitor and subversive substrate of human glutathione reductase and Trypanosoma cruzi trypanothione reductase: crystallographic, kinetic, and spectroscopic studies” (J Med Chem, 1999).
Calls of active or inactive are those of the source. No cut-off for these calls is given here.

Legend:
[1] = target: Trypanothione reductase (Trypanosoma cruzi) (UniProt P28593); assay: Percent inhibition of Trypanothione reductase (TR) with 200 uM (E)-ajoene in the presence of NADPH at 37 C
Summary of the method: (§1)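 T. cruzi TR (0.4–1.0 U in 200 μL) incubated at 37 °C with 200 μM NADPH and 200 μM ajoene for up to 60 min. Aliquots assayed for residual activity: 100 μM NADPH, 120 μM trypanothione disulfide, Hepes pH 7.5, 340 nm decrease.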

[2] = target: T1, Glutathione reductase, mitochondrial (Homo sapiens) (UniProt P00390); assay: Percent inhibition of 0.3 uM (E)-ajoene in the presence of NADPH for 15 min at 37 C
T1 sequence (whole entry): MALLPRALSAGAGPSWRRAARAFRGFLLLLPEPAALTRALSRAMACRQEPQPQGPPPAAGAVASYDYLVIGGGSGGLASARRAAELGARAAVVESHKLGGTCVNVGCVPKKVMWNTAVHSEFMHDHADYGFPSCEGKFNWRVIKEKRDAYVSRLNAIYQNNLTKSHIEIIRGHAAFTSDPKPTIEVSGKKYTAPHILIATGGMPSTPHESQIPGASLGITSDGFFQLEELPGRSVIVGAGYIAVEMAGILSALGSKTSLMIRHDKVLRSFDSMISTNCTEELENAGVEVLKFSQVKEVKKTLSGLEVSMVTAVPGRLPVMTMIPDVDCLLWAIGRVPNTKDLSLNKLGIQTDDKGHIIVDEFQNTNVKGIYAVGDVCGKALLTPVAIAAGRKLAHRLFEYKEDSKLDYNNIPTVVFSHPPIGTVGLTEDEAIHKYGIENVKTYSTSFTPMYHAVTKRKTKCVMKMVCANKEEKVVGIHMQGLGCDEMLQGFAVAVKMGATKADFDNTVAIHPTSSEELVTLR
Summary of the method: (§2)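 GR (0.4–1.0 U in 200 μL; 0.3 μM) incubated at 37 °C in GR assay buffer, pH 6.9, with 200 μM NADPH (or without) and 12.5–200 μM ajoene. Ethanol replaced inhibitor in controls. 2-μL aliquots taken over time were assayed for remaining activity in a standard GR assay: 100 μM NADPH, 1 mM GSSG, 340 nm, 25 °C.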

[3] = target: Trypanothione reductase (Trypanosoma cruzi) (UniProt P28593); assay: kcat/Km value determined against Trypanothione reductase (TR) by oxidation of NADPH
Summary of the method: (§3)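 T. cruzi trypanothione reductase, recombinant, with NADPH and ajoene as substrate in TR assay buffer (40 mM Hepes, 1 mM EDTA, pH 7.5) at 25 °C. NADPH oxidation followed as absorbance decrease at 340 nm. Controls held only NADPH and enzyme, giving the intrinsic oxidase activity.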

[4] = target: T1, Glutathione reductase, mitochondrial (Homo sapiens); assay: Percent inhibition of 0.3 uM (E)-ajoene in the absence of NADPH for 15 min at 37 C; NI=No Inhibition; summary of the method: as §2
[5] = target: T1, Glutathione reductase, mitochondrial (Homo sapiens); assay: Kcat value determined against human Glutathione reductase (GR) by oxidation of NADPH in the presence of GSH
Summary of the method: (§4)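 Recombinant human glutathione reductase in GR assay buffer (phosphate, 200 mM KCl, 1 mM EDTA, pH 6.9) at 25 °C with 150 μM NADPH and ajoene or DATS as substrate. NADPH consumption read at 340 nm. Where GSH is present, it is added to the mixture. Controls held NADPH and enzyme only (intrinsic oxidase activity).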

[6] = target: T1, Glutathione reductase, mitochondrial (Homo sapiens); assay: kcat/Km value determined against human Glutathione reductase (GR) by oxidation of NADPH; summary of the method: as §4
[7] = target: T1, Glutathione reductase, mitochondrial (Homo sapiens); assay: Kcat value determined against human Glutathione reductase (GR) by reduction of cytochrome c
Summary of the method: (§5)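 1–2 U human GR preincubated 2 min at 25 °C with 200 μM NADPH and 25 μM horse heart cytochrome c in assay buffer, pH 7.5. Reaction started with 200 μM ajoene or DATS. Cytochrome c reduction followed at 550 nm (ε 19.1 mM⁻¹ cm⁻¹). Controls without enzyme. Superoxide tested by adding superoxide dismutase.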

[8] = target: T1, Glutathione reductase, mitochondrial (Homo sapiens); assay: Kcat value determined against human Glutathione reductase (GR) by reduction of cytochrome c in the presence of GSH; summary of the method: as §5
[9] = target: T1, Glutathione reductase, mitochondrial (Homo sapiens); assay: Kcat value determined against human Glutathione reductase (GR) by oxidation of NADPH; summary of the method: as §4
[10] = target: Trypanothione reductase (Trypanosoma cruzi) (UniProt P28593); assay: kcat/Km value determined against Trypanothione reductase (TR); summary of the method: as §3
[11] = target: Trypanothione reductase (Trypanosoma cruzi) (UniProt P28593); assay: Kcat value determined against Trypanothione reductase (TR) by oxidation of NADPH; summary of the method: as §3
[12] = target: T1, Glutathione reductase, mitochondrial (Homo sapiens); assay: kcat/Km value determined against human Glutathione reductase (GR); summary of the method: as §4
[13] = target: Trypanothione reductase (Trypanosoma cruzi) (UniProt P28593); assay: Percent inhibition of Trypanothione reductase (TR) with 200 uM (Z)-ajoene in the presence of NADPH at 37 C; summary of the method: as §1
[14] = target: T1, Glutathione reductase, mitochondrial (Homo sapiens); assay: Percent inhibition of 0.3 uM (Z)-ajoene in the absence of NADPH for 15 min at 37 C; NI=No Inhibition; summary of the method: as §2
[15] = target: T1, Glutathione reductase, mitochondrial (Homo sapiens); assay: Percent inhibition of 0.3 uM (Z)-ajoene in the presence of NADPH for 15 min at 37 C; summary of the method: as §2

Chain of Trypanothione reductase (Trypanosoma cruzi) (P28593 whole entry, looked up): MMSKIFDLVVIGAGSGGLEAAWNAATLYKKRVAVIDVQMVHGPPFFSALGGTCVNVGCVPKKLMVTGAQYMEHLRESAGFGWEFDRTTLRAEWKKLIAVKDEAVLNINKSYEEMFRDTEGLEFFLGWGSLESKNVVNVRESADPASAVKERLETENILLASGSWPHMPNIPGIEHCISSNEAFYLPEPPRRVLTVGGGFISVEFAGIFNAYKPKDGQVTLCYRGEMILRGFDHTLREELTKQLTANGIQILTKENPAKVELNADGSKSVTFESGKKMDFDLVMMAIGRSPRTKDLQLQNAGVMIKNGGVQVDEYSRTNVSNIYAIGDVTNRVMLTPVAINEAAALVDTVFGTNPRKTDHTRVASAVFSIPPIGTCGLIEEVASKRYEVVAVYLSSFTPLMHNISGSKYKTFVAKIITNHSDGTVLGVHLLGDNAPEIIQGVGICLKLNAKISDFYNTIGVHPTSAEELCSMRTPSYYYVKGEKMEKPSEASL

| inhibition [1] [%] | inhibition [2] [%] | k cat/Km [3] [M⁻¹ s⁻¹] | inhibition [4] | k cat [5] [s⁻¹] | k cat/Km [6] [M⁻¹ s⁻¹] | k cat [7] [s⁻¹] | k cat [8] [s⁻¹] | k cat [9] [s⁻¹] | k cat/Km [10] [M⁻¹ s⁻¹] | k cat [11] [s⁻¹] | k cat/Km [12] [M⁻¹ s⁻¹] | inhibition [13] [%] | inhibition [14] | inhibition [15] [%] | SMILES |
| --- | --- | --- | --- | --- | --- | --- | --- | --- | --- | --- | --- | --- | --- | --- | --- |
| 50 | 50 | 335 | inactive | 1.47 | 425 | 0.1 | 0.32 | 0.34 | 340 | 0.67 | 680 |  |  |  | C=CCSS/C=C/C[S+]([O-])CC=C (centres undefined) |
|  |  |  |  |  | 1000 |  |  | 0.16 |  |  |  |  |  |  | C=CCSSSCC=C |
|  |  | 335 |  |  | 6840 | 0.06 |  | 2.6 | 340 | 0.67 | 6800 | 40 | inactive | 50 | C=CCSS/C=C\C[S+]([O-])CC=C (centres undefined) |
